From PubChem
PAFAH1B3 inh: PAFAH1B3 enzyme inhibitors, primary screen, biochemical, fluorescence polarization, human | Platelet-activating factor acetylhydrolase IB subunit alpha1 (Homo sapiens), Q15102 | recombinant PAFAH1B3, FP-rhodamine probe | inhibition, % at 3.39 µM | hit rate 0.28% among 340,000;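 active = inhibition above the screen-wide average of all tested compounds plus 3 SD, cut at about 25% in these data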
TDP2 absorb: human TDP2 enzyme inhibitors, primary screen, biochemical, epi absorbance, recombinant enzyme; T5PNP hydrolysis, p-nitrophenol absorbance 415 nm; inhibition, % at 12.8 µM; hit rate 0.34% among 370,000; AID 720702, 2013;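 active = inhibition above the mean of all tested compounds plus 3 SD, set per campaign, cut at about 25% in these data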
Target sequence (O95551 whole entry, looked up): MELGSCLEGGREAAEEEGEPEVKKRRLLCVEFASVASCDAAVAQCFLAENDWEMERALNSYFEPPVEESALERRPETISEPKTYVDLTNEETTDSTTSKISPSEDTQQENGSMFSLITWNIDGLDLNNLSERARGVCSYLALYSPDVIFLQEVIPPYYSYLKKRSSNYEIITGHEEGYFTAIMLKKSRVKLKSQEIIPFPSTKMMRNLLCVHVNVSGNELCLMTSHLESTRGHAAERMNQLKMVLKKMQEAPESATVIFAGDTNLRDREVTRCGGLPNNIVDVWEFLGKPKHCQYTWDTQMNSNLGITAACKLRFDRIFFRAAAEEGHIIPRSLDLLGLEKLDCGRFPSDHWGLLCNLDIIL
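System: recombinant human TDP2 / Amount: 120 nM TDP2 per well / Also added: 5 mM T5PNP chromogenic substrate / Doses: 12.8 µM single point, 1% DMSO / Incubation: 2 h at 37 °C / Detection: p-Nitrophenol epi absorbance / Evaluation: % inhibition relative to enzyme-containing and enzyme-free wells / Repeats: singlicate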
Apaf1 inhib: inhibitors of human Apaf-1 apoptosome, primary screen, biochemical, DEVD-Rh110 fluorescence, uHTS; reconstituted apoptosome caspase-3 activity; hit rate 0.71% among 330,000; inhibition, % at 20 µM; AID 489030, 2010; Apoptotic protease-activating factor 1 (Homo sapiens), O14727; active = inhibition of at least 40% at 20 µM
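Material: reconstituted apoptosome with Apaf-1, cytochrome c, caspase-9, procaspase-3, dATP / Buffer or medium: pH 7.5 Hepes buffer with CHAPS, BSA, DTT / Also added: cytochrome c with DEVD-Rh110 / Schedule: compound with Apaf-1, dATP, procaspase-3 30 min, then 50 min reaction, room temperature / Technique: rhodamine 110 fluorescence at Ex 480/Em 540 nm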
PAFAH1B2 inh: PAFAH1B2 enzyme inhibitors, primary screen, biochemical, fluorescence polarization, human; recombinant PAFAH1B2, FP-rhodamine activity probe; AID 492953, 2010; inhibition, % at 3.39 µM; Platelet-activating factor acetylhydrolase IB subunit alpha2 (Homo sapiens), P68402; hit rate 1.2% among 340,000;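 active = inhibition above the mean of all tested compounds plus 3 SD, cut at about 24% in these data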
Target sequence (P68402 whole entry, looked up): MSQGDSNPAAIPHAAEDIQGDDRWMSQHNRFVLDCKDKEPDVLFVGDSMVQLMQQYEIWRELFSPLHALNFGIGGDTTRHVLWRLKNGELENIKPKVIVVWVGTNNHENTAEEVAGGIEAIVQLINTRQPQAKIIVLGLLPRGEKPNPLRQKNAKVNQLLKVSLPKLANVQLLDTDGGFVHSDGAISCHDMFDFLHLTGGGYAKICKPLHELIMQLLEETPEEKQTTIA
PAFAH2 inh: PAFAH2 enzyme inhibitors, primary screen, biochemical, fluorescence polarization, human; hit rate 0.99% among 340,000; Platelet-activating factor acetylhydrolase 2, cytoplasmic (Homo sapiens), Q99487; inhibition, % at 3.39 µM; recombinant PAFAH2, FP-rhodamine activity probe; AID 492956, 2010;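 active = inhibition above the mean over all tested compounds plus 3 SD, cut at about 30% in these data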;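 note: inhibitors block probe labeling of enzyme so polarization drops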
Apaf-1 inh conf: Apaf-1 inhibitors, single-dose retest, confirmation, biochemical, fluorescence, DEVD-Rh110, 20 µM; shares compounds with Apaf1 inhib; reconstituted apoptosome, caspase-3 DEVD-Rh110 fluorescence; inhibition, % at 20 µM; hit rate 25% among 1,800; AID 504614, 2011;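 active = mean inhibition of at least 40% at 20 µM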
Rh110 interf inh: Rh110 fluorescence interference by putative Apaf-1 inhibitors, confirmation, artefact control for Apaf-1 inhibitor project, biochemical, 20 µM | shares compounds with Apaf1 inhib | activation (fluorescence interference), % at 20 µM | 1,800 tested, under 10 active | quenched caspase reaction;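 active = signal rise of 40% or more at 20 µM, treated as a fluorescence artifact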
Apaf1 inh interf: fluorescence interference of Apaf-1 inhibitor hits, dose response, artefact control for Apaf-1 inhibitor project; IC50, µM; 460 tested, under 10 active; shares compounds with Apaf1 inhib; AID 588538, 2011; fluorescence interference counterscreen, Apaf-1 assay format; call rule not given here
Of the large screens only hits and unclear results are named; the others gave an inactive call (follow-up assays come after a bar, where shown). This is a sample that favours compounds with a hit; in the whole collection about 2.3% have one here.

Cn1c(CCc2ccccc2)n[nH]c1=S	none
COc1cc(C(=O)NC(C)c2ccc(-n3ccnc3)cc2)cc(OC)c1C (stereo not drawn)	Apaf1 inhib 41 | Apaf-1 inh conf inactive | Rh110 interf inh inactive
Cc1ccc(-c2ccc(/C=N\NC(=O)C3C(=O)NCC3c3ccccc3)o2)cc1Cl (stereo not drawn)	Apaf1 inhib 43 | Apaf-1 inh conf inactive | Rh110 interf inh inactive
Cc1cccc(C2=CC(=O)CC(C)(C)C2=O)c1	none (no result: PAFAH1B3 inh, Apaf1 inhib, PAFAH1B2 inh, PAFAH2 inh)
S=c1[nH]nc(COc2ccccc2)n1/N=C/c1ccccc1Br	none
COc1ccc(S(=O)(=O)/N=C2\C=C(Nc3ccc(O)cc3)C(=O)c3ccccc32)cc1	PAFAH1B3 inh 70, TDP2 absorb 67, Apaf1 inhib 96, PAFAH1B2 inh 25, PAFAH2 inh 43 | Apaf-1 inh conf 98 | Rh110 interf inh inactive | Apaf1 inh interf inactive
N#CC1=C(S)N(c2ccccc2)C(c2ccc(-c3cc(Cl)ccc3Cl)o2)NC1=O (stereo not drawn)	none
COc1ccc(CC(=O)N(C)CC(=O)Nc2ccccc2C(F)(F)F)cc1S(=O)(=O)N1CCOCC1	Apaf1 inhib 46 (no result: TDP2 absorb) | Apaf-1 inh conf inactive | Rh110 interf inh inactive
O=S(=O)(NCC(c1ccccc1)N1CCNCC1)c1ccc(Cl)cc1 (stereo not drawn)	Apaf1 inhib 43 | Apaf-1 inh conf inactive | Rh110 interf inh inactive
N#Cc1cccc(NC(=O)OCCN2C(=O)CCC23CCC(c2ccc(Cl)cc2)CC3)c1 (stereo not drawn)	none (no result: PAFAH1B3 inh, Apaf1 inhib, PAFAH1B2 inh, PAFAH2 inh)
COC(=O)Cc1nnn2c1[C@@H](C)[C@@H](c1ccccc1Br)OC[C@@H]2c1ccccc1	none (no result: PAFAH1B3 inh, Apaf1 inhib, PAFAH1B2 inh, PAFAH2 inh)
CCN(CC)C(=O)CC[C@@H]1CC[C@]2(CCCN(S(=O)(=O)c3ccccc3)C2)O1	none (no result: PAFAH1B3 inh, Apaf1 inhib, PAFAH1B2 inh, PAFAH2 inh)
Cc1ccc(N(C)S(=O)(=O)c2cccc(C(=O)Nc3ccc(C)cn3)c2)cc1	Apaf1 inhib 45 | Apaf-1 inh conf inactive | Rh110 interf inh inactive
CSc1ccc(CN(C)CC(=O)Nc2ccc(NC(C)=O)cc2)cc1	none
Oc1ccc(N=Cc2ccc(-c3cccs3)s2)cc1	Apaf1 inhib 96 | Apaf-1 inh conf inactive | Rh110 interf inh inactive
CCCN1C(=O)/C(=C/c2cc(C)n(C)c2C)SC1=Nc1ccc(OC)cc1	Apaf1 inhib 41 | Apaf-1 inh conf inactive | Rh110 interf inh inactive
Cc1ccc(S(=O)(=O)NCc2ccc3c(c2)cc(C)n3C)cc1	Apaf1 inhib 51 | Apaf-1 inh conf inactive | Rh110 interf inh inactive
CCCCCCCCCCOC(=O)Cn1c(COc2ccccc2OC)[n+](C)c2ccccc21	Apaf1 inhib 71 | Apaf-1 inh conf 65 | Rh110 interf inh inactive | Apaf1 inh interf inactive
COc1ccc(C(c2ccc(OC)cc2)N2CCN(C(=O)c3noc(C)c3[N+](=O)[O-])CC2)cc1	none (no result: PAFAH1B3 inh, Apaf1 inhib, PAFAH1B2 inh, PAFAH2 inh)
COc1ccc(/C=C/C(=O)OCC(=O)Nc2cc(S(=O)(=O)N(C)C)ccc2Cl)cc1	none
CCOc1cc(NCc2ccccc2)c2ncn(C(C)C)c2c1	Apaf1 inhib 42 | Apaf-1 inh conf 54 | Rh110 interf inh inactive | Apaf1 inh interf inactive
COC(=O)[C@]12C[C@H](CC(=O)NCc3ccc(OC)c(OC)c3)C(=O)N(Cc3cccc4ccccc34)C1=C[C@H](COCc1ccccc1)O[C@@H]2C	none (no result: PAFAH1B3 inh, Apaf1 inhib, PAFAH1B2 inh, PAFAH2 inh)
O=C1Cc2cc([N+](=O)[O-])ccc2N1c1c(Cl)cccc1Cl	Apaf1 inhib 43 | Apaf-1 inh conf inactive | Rh110 interf inh inactive
O=C(Nc1ccccn1)c1ccc2ccccc2c1O	Apaf1 inhib 45 | Apaf-1 inh conf inactive | Rh110 interf inh inactive
COc1ccc(CC(=O)N(Cc2ccccc2)c2ccc(C)cc2)cc1S(=O)(=O)N1CCOCC1	Apaf1 inhib 43 | Apaf-1 inh conf 43 | Rh110 interf inh inactive | Apaf1 inh interf inactive
CC(C)C[C@H]1COc2cc(N3CCSCC3)ccc2S(=O)(=O)N1C	none (no result: PAFAH1B3 inh, Apaf1 inhib, PAFAH1B2 inh, PAFAH2 inh)
COc1ccc(NCc2cc3cc(OC)ccc3[nH]c2=O)cc1	Apaf1 inhib 47 | Apaf-1 inh conf 62 | Rh110 interf inh inactive | Apaf1 inh interf inactive
N#Cc1cc([N+](=O)[O-])ccc1Oc1ccc(-c2nnco2)cc1	none
CCN=C1NC(c2ccc(Cl)cc2)C(C(=O)OC)=C(C)N1Cc1cccc(C(F)(F)F)c1 (stereo not drawn)	none (no result: PAFAH1B3 inh, Apaf1 inhib, PAFAH1B2 inh, PAFAH2 inh)
Cc1cc(C)c(S(=O)(=O)Nc2ccc3c4c(cccc24)CC3)c(C)c1	Apaf1 inhib 43 | Apaf-1 inh conf inactive | Rh110 interf inh inactive
O=C(O)CCCN1C(=O)/C(=C\c2ccccc2OCc2ccccc2)SC1=S	none
CSc1ccc(/C=N/NC(=O)CNc2cccc3ccccc23)cc1	Apaf1 inhib 86 | Apaf-1 inh conf inactive | Rh110 interf inh inactive
Oc1ccc(C[C@@H]2CNCCN2CCC23CC4CC(CC(C4)C2)C3)cc1	Apaf1 inhib 47 | Apaf-1 inh conf inactive | Rh110 interf inh inactive
COc1ccccc1NC(=O)c1ccccc1NS(C)(=O)=O	none
CN(CCOC(=O)c1cc2ccccc2o1)C1CN(Cc2cn(Cc3ccccc3C(F)(F)F)nn2)S(=O)(=O)C1 (stereo not drawn)	none (no result: PAFAH1B3 inh, Apaf1 inhib, PAFAH1B2 inh, PAFAH2 inh)
Oc1c(Cl)cc(Cl)c2c1NCCC2	Apaf1 inhib 47 | Apaf-1 inh conf inactive | Rh110 interf inh inactive
CC(C)C(=O)NC(c1cccs1)c1cc([N+](=O)[O-])c2cccnc2c1O (stereo not drawn)	Apaf1 inhib 68 (no result: TDP2 absorb) | Apaf-1 inh conf inactive | Rh110 interf inh inactive
C=CCN(CC#Cc1ccccn1)Cc1ccc(OC)cc1OC	none (no result: PAFAH1B3 inh, Apaf1 inhib, PAFAH1B2 inh, PAFAH2 inh)
